# Results collected from several papers.
# Each line is one published result; the experiments were not run side by side.
# Cell line: MCF7
# Read-out: cell growth or viability
Structure (SMILES),test,setting,GI50 [nM]
COc1cc2c(OC)nc3c4cc5c(cc4cc(OCCN4CCCC4)c3c2cc1OC)OCO5,MTT,72 h,≥ 100000
COc1ccc(C(=O)/C=C/c2cccc(Cl)c2)cc1S(N)(=O)=O,SRB,48 h,2000
COc1cc(C(CC(=O)c2ccc(Cl)cc2)NCCc2ccc(O)c(O)c2)ccc1O (stereo not drawn),MTT,,1090
COc1cc(-c2ccc(-c3ccc(C(=N)N)nc3)s2)cc(OC)c1OC,SRB,,1300
COc1cccc(Oc2ccccc2NC(=O)CNC(=O)c2cccc3ccccc23)c1,SRB,48 h,100
COc1cc(C(CC(=O)c2ccc(C(C)(C)C)cc2)NCCc2ccc(O)c(O)c2)ccc1O (stereo not drawn),MTT,,2600
COc1cc2c(Nc3ccc(Br)cc3F)ncnc2cc1OCC1CCN(C)CC1,MTT,72 h,250
COc1ccc(C(=O)/C=C/c2ccccc2Br)cc1S(N)(=O)=O,SRB,48 h,2900
COc1cc(C(CC(N)=O)NCCc2ccc(O)c(O)c2)ccc1O (stereo not drawn),MTT,,26200
COc1ccc(C(=O)/C=C/c2c(F)cccc2Cl)cc1S(N)(=O)=O,SRB,48 h,2200
CCN(CC)CCOc1cc2cc3c(cc2c2nc(OC)c4cc(OC)c(OC)cc4c12)OCO3,MTT,72 h,≥ 100000
COc1ccc(C(=O)/C=C/c2ccc3ccccc3c2)cc1S(N)(=O)=O,SRB,48 h,1600
COc1cc2c(OC)nc3c4cc5c(cc4cc(O)c3c2cc1OC)OCO5,MTT,72 h,13000
CC(=O)c1c(C)c2cnc(Nc3ccc(N4CCNCC4)cn3)nc2n(C2CCCC2)c1=O,resazurin,,150
COc1cc2c(OC)nc3c4cc5c(cc4cc(OCCCN4CCCC4)c3c2cc1OC)OCO5,MTT,72 h,8600
COc1ccc(C(=O)/C=C/c2ccc(Cl)c(Cl)c2)cc1S(N)(=O)=O,SRB,48 h,1100
COc1cc(C(CC(=O)c2ccc(Br)cc2)NCCc2ccc(O)c(O)c2)ccc1O (stereo not drawn),MTT,,20
COc1ccc(-c2ccc(-c3ccc(C(=N)N)nc3)s2)cc1Cl,SRB,,1750
